Results from paper PMC3710193 (Journal of immunology (Baltimore, Md. : 1950), 2011).
“And” between values parts separate entries of the source, which are not always exact repeats. Identical values can stand only once.

Experiments:
NKT cells = assay: In vivo stimulation of NKT cells, serum cytokines by cytometric bead array; parameters: species or system mice; details: 1 μg i.p.
Method in brief: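 Mice received 1 μg test glycolipid i.p. in 200 μL PBS. Serum was collected at 2 and 24 hr, and IFN-γ and IL-4 were quantified by cytometric bead array. Ratio taken as serum IFN-γ at 24 hr over IL-4 at 2 hr. Results combine three independent experiments, 10 mice per group.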

spleen NKT cells [1] = assay: CFSE proliferation assay of spleen NKT cells; format: cell-based, C57BL/6 mice; details: 72 hr, 100, 10 and 1 ng/ml
spleen cells = assay: Cytometric bead array of 72 hr splenocyte culture supernatants; format: cell-based, C57BL/6 mice; details: 72 hr spleen cell cultures, CBA
Method in brief: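 C57BL/6 splenocytes (5×10^5/well) pulsed with test glycolipid at 100, 10 or 1 ng/ml and cultured overnight. Medium was then replaced without further glycolipid, and supernatants were harvested at 72 hr. Mean ± SEM of three independent experiments (IL-10: two), each the mean of duplicate cultures.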

Vβ7 NKT TCR / CD1d-Ag = assay: SPR of Vβ7 NKT TCR binding to glycolipid-loaded CD1d; parameters: species or system mouse
Method in brief: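 Refolded mouse Vα14-Vβ7 NKT TCR flowed over glycolipid-loaded mouse CD1d (baculovirus-expressed, BirA/His-tagged) captured on streptavidin chips; CD1d-endogenous lipid surface subtracted. 25°C, HEPES buffer pH 7.4, 150 mM NaCl, 0.005% P20. Kinetics: 300–500 RU, 0.19–25 μM, 50 μl/min for 60 s, 1:1 Langmuir fit, duplicate. Steady-state: 2000 RU, 0.039–40 μM, 5 μl/min for 90 s, one-site fit.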

spleen NKT cells [2] = assay: Intracellular cytokine staining for IFN-γ in spleen NKT cells at 8 hours; format: cell-based, C57BL/6 mice; details: highest dose 100 ng/ml, ICS
Method in brief: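 Splenocytes from C57BL/6 mice (5×10^5/well) were cultured 8 hr with test glycolipid (100, 10, 1 ng/ml), with Golgistop for the final 4 hr. Four replicate wells were pooled per determination. Cells were surface-stained with glycolipid-loaded CD1d tetramer-PE and anti-TCR-β, fixed, permeabilised and stained for intracellular IFN-γ. Mean ± SEM of three experiments, each the mean of duplicate cultures.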

[3] = target: T1, Vβ8.2 NKT TCR (Vα14-Vβ8.2) / CD1d-Ag (Mus musculus, UniProt P11609+Z9CWY5XBV8); assay: SPR of Vβ8.2 NKT TCR binding to glycolipid-loaded CD1d; details: for ka / kd: SPR kinetic experiment, 25°C, 1:1 Langmuir model
T1 sequence (P11609 22-305 limits assumed): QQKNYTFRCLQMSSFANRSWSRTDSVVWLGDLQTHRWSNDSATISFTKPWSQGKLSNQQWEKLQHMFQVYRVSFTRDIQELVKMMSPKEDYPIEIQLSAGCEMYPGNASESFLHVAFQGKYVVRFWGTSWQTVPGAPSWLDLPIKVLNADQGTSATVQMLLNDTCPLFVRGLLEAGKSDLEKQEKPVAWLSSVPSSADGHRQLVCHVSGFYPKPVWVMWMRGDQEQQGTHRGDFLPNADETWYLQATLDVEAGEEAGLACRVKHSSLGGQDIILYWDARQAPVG
T1 sequence (P01887 21-119): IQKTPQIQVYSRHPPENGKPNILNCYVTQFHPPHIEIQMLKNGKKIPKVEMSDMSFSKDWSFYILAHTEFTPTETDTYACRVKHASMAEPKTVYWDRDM

[4] = Vβ7 TCR, SPR kinetic experiment, 25°C, 1:1 Langmuir model

Compound | ratio of peak IFN-γ response (24 hours) to peak IL-4 response (2 hours) (NKT cells; serum) | serum IFN-γ production in vivo compared to α-GalCer (NKT cells; serum at 2 and 24 hr) | serum IL-4 production in vivo compared to α-GalCer (NKT cells; serum at 2 and 24 hr) | NKT cell proliferation (in words) (spleen NKT cells [1]) | cytokine amounts, fold lower compared to α-GalCer (spleen cells) | NKT TCR affinity relative to CD1d-α-GalCer interaction (fold lower) (Vβ7 NKT TCR / CD1d-Ag; Vβ7 NKT TCR) | IFN-γ+ NKT cells (spleen NKT cells [2]) | Kd ([3]; KD(eq), Vβ8.2 TCR, steady-state affinity determined in separate experiment) | NKT TCR affinity relative to CD1d-α-GalCer interaction (fold lower) ([3]; Vβ8.2 NKT TCR) | ka ([3]; Vβ8.2 TCR) | kd ([3]; Vβ8.2 TCR) | ka (Vβ7 NKT TCR / CD1d-Ag; [4]) [M⁻¹ s⁻¹] | kd (Vβ7 NKT TCR / CD1d-Ag; [4]) [s⁻¹] | Kd ([3]; affinity (KD(eq)), Vβ8.2 NKT TCR, response at equilibrium) [nM]
CCCCCCCCCCCCCCCCCCCCCCCCCC(=O)N[C@@H](CC[C@H]1O[C@H](CO)[C@H](O)[C@H](O)[C@H]1O)[C@H](O)[C@H](O)CCCCCCCCCCCCCC [α-C-GalCer] | Th1-like bias | lower amounts | lower amounts | little difference in the proliferative response | 2–5 fold | approximately 10 fold | ~ 12% | ~2000 nM and 2000 nM | approximately 10 fold | 225000 M⁻¹ s⁻¹ and 225000 ± 41000 M⁻¹ s⁻¹ | 0.29 s⁻¹ and 0.29 ± 0.02 s⁻¹ |  |  | 
CCCCCCCCCCCCCCCCCCCCCCCCCC(=O)N[C@@H](CO[C@H]1O[C@H](CO)[C@H](O)[C@H](O)[C@H]1O)[C@H](O)[C@H](O)CCCCCCCCCCCCCC [α-GalCer, α-galactosylceramide, reference compound] |  |  |  |  |  |  | approximately 25% |  |  | 162000 M⁻¹ s⁻¹ and 162000 ± 9500 M⁻¹ s⁻¹ | 0.02 s^−1 and 0.02 ± 4.5×10^−4 s^−1 | 231000 ± 31500 | 0.09 ± 0.003 | 300
